ChEMBL document CHEMBL2331084, “Synthesis and evaluation of oxime derivatives as modulators for amyloid beta-induced mitochondrial dysfunction” (Eur J Med Chem, 2013)

How the values were obtained:
[1] = test system: HT-22; experiment: Inhibition of mPTP in mouse HT22 cells assessed as recovery in amyloid beta-suppressed ATP level at 5 uM incubated for 10 mins prior to amyloid beta-challenge measured for 7 hrs relative to control; format: cell-based; set-up: scale not given: the % may be the effect or the level left
Summary of the method: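 HT-22 mouse hippocampal cells, grown in DMEM with 10% FBS at 37 °C and 5% CO2, were seeded the day before. Compound (10 µM solution) added 10 min before amyloid beta 1-42 (10 µM solution), then 7 h at 37 °C. Lysates normalised to equal protein by BCA, and ATP measured with a luciferase kit. % recovery is relative to the amyloid-treated vehicle. Viability is from ATP without amyloid beta.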

[2] = Cytotoxicity against mouse […] cells assessed as cell viability at 5 uM; format: cell-based; settings: HT22 cells, read-out: Activity
[3] = test system: HT-22; experiment: Inhibition of mPTP in mouse HT22 cells assessed as reduction in amyloid beta-induced mitochondrial membrane damage at 10 uM incubated for 10 mins prior to amyloid beta-challenge measured every 1 hr for 3 hrs by JC-1 based fluorometric analysis; format: cell-based; set-up: scale not given: the % may be the effect or the level left
Summary of the method: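 HT-22 cells, 30,000 per well, seeded a day earlier, loaded with 7.5 μM JC-1 (final) in phenol red-free Opti-MEM for 1 h 15 min at 37 °C, then PBS-washed. Compound solution at 10 μM for 10 min at 37 °C, then amyloid beta 1–42 solution at 10 μM. Red (ex/em 530/580) and green (485/530) fluorescence read hourly for 3 h. Green/red ratio change normalised to vehicle as 100%.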

[4] = Terminal half life in Sprague-Dawley rat at 3 mg/kg, ip; format: ADME, organism-based; set-up: dose 3 mg/kg, route intraperitoneal; settings: in vivo, read-out: beta t1/2
[5] = test system: HT-22; experiment: Neuroprotective activity against in mouse HT22 cells assessed as inhibition of amyloid beta-induced toxicity at 10 uM incubated for 10 mins prior to amyloid beta-challenge measured after 24 hrs by MTT assay; format: functional
Summary of the method: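 HT-22 mouse hippocampal cells (DMEM, 10% FBS), 5000 per well, seeded a day before. Compound solution at 10 μM added 10 min before amyloid beta 1–42 solution at 10 μM, then 24 h at 37 °C. MTT 2 h, then acidified Triton/isopropanol for 1 h at RT, A570. Vehicle subtracted; % inhibition versus Aβ-treated vehicle; viability from wells without Aβ.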

[6] = Tmax in Sprague-Dawley rat at 3 mg/kg, ip; format: ADME, organism-based; set-up: dose 3 mg/kg, route intraperitoneal; settings: in vivo
[7] = Ratio of drug uptake in brain to drug uptake in plasma in ICR mouse at 10 mg/kg, po; format: ADME, organism-based; set-up: dose 10 mg/kg, route oral; settings: read-out: BPR
[8] = Cmax in ICR mouse at 10 mg/kg, po; format: ADME, organism-based; set-up: dose 10 mg/kg, route oral; settings: in vivo
[9] = AUClast in Sprague-Dawley rat at 3 mg/kg, ip; format: ADME, organism-based; set-up: dose 3 mg/kg, route intraperitoneal, time 0 - last; settings: plasma
[10] = AUClast in ICR mouse at 10 mg/kg, po; format: ADME, organism-based; set-up: time 0 - last, dose 10 mg/kg, route oral; settings: plasma
[11] = test system: Plasma; experiment: Metabolic stability in rat plasma at 0.5 ug/ml after 2 hrs by LC/MS analysis; format: ADME, cell-free; settings: 2 h
Summary of the method: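 Drug-free rat plasma spiked from acetonitrile stock to 0.5 μg/mL, held at 37 °C with shaking for 0, 15, 30, 60 and 120 min. Quenched with 2 volumes of acetonitrile containing carbamazepine internal standard, centrifuged, supernatant quantified by LC–MS/MS.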

[12] = AUC (0 to infinity) in Sprague-Dawley rat at 3 mg/kg, ip; format: ADME, organism-based; set-up: dose 3 mg/kg, route intraperitoneal, time infinity; settings: plasma
[13] = Tmax in ICR mouse at 10 mg/kg, po; format: ADME, organism-based; set-up: dose 10 mg/kg, route oral; settings: in vivo
[14] = Cytotoxicity against mouse […] cells assessed as cell viability at 10 uM after 24 hrs by MTT assay; format: cell-based; settings: read-out: Activity
[15] = Metabolic stability in human liver microsomes at 1 uM after 30 mins by LC/MS analysis; format: ADME, Microsome; settings: read-out: Stability
Summary of the method: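 Pooled human liver microsomes (0.5 mg/mL protein), compound at 1 μM, 1.2 mM NADPH, 100 mM phosphate pH 7.4, 37 °C with shaking for 30 min, in duplicate. Stopped with ice-cold acetonitrile containing internal standard, centrifuged, supernatant analysed by LC–MS/MS for % remaining.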

[16] = Cmax in Sprague-Dawley rat at 3 mg/kg, ip; format: ADME, organism-based; set-up: dose 3 mg/kg, route intraperitoneal; settings: in vivo

SMILES	Activity [1]	viability at 5 µM [2]	Activity [3]	other results
CC(C)N1CCC(O/N=C/c2ccccc2OCc2ccccc2)C1 (stereo not drawn)	-93%	67%	19%	
Clc1ccc(COc2ccccc2/C=N/OC2CN3CCC2CC3)cc1 (stereo not drawn)			85%	
FC(F)(F)c1cccc(/C=N/OC2CN3CCC2CC3)c1 (stereo not drawn)			74%	
C(=N\OC1CCN(Cc2ccccc2)C1)/c1ccccc1OCc1ccccc1 (stereo not drawn)	-137%	99%	38%	
C(=N\OC1CN2CCC1CC2)/c1ccccc1OCc1ccccc1 (stereo not drawn)	13%	92%	59%	half-life [4]: 366 min; inhibition at 10 µM [5]: 0%; Tmax [6]: 25 min; Kp [7]: 273; Cmax [8]: 330 ng/mL; AUC(0-t) [9]: 930 ng·h/mL; AUC(0-t) [10]: 525 ng·h/mL; Stability [11]: Stable; AUC(0-inf) [12]: 990 ng·h/mL; Tmax [13]: 5 min; viability at 24 h, 10 µM [14]: 84%; remaining at 0.5 h, 1 µM [15]: 85%; Cmax [16]: 524 ng/mL
CN1CCCC(O/N=C/c2ccccc2OCc2ccc(Cl)c(Cl)c2)C1 (stereo not drawn)			62%	
Clc1cccc(Cl)c1COc1ccccc1/C=N/OC1CN2CCC1CC2 (stereo not drawn)			96%	
COc1cccc(/C=N/OC2CN3CCC2CC3)c1 (stereo not drawn)			86%	
CC(C)N1CCC(O/N=C/c2ccccc2OCc2cccc(F)c2)C1 (stereo not drawn)	-223%	94%	39%	
FC(F)(F)c1cccc(/C=N/OC2CCN(Cc3ccccc3)C2)c1 (stereo not drawn)			123%	
CN1CCCC(O/N=C/c2ccccc2OCc2ccc(Cl)cc2Cl)C1 (stereo not drawn)			64%	
CN1CCC(O/N=C/c2ccccc2OCc2ccccc2)C1 (stereo not drawn)			69%	
